Results on one molecule are retold here after ChEMBL document CHEMBL5385915 (J Med Chem, 2024).

In brackets after ≈: the same amount, converted by molar mass.

A word on the MIC99: it is the lowest concentration that inhibits either 99% of growth or 99% of the strains tested, depending on the study.

In this test the test system is Mycobacterium tuberculosis. Briefly: Antitubercular activity against multidrug-resistant Mycobacterium tuberculosis 08/00483E assessed as inhibition of bacterial growth measured for 7 days by REMA analysis. The settings on record: 168 h, time 7 day. The format is functional. The essentials: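 REMA: 2-fold dilutions in CMM MOD2 medium, wells inoculated at 1×10^6 CFU/mL, 7 days at 37 °C with 200 rpm agitation; resazurin (0.02% w/v in PBS pH 7.4, 5% Tween 80) then 6 h at room temperature; OD570 vs vehicle; MIC99 by modified Gompertz function; three biological replicates.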

Regarding `FC(F)(F)c1cc([C@H]2C[C@@H](CN3CCCC3)N2Cc2ccccc2Br)cc(C(F)(F)F)c1` (racemic), the MIC99 turned out to be 16.8 µM (≈ 8.76 µg/mL).
